This is an account of results in ChEMBL document CHEMBL3352065, “Greensporones: resorcylic acid lactones from an aquatic Halenospora sp” (J Nat Prod, 2014).

The test system of assay [1] is MDA-MB-435. Kind of assay: Cytotoxicity against human MDA-MB-435 cells assessed as cell viability after 72 hrs. The class given is functional, cell-based. Conditions: MDA-MB-435, 72 h. A digest of the protocol: (§1)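 ATCC lines grown in RPMI 1640 with 10% FBS, penicillin and streptomycin at 37 °C, 5% CO2. Log-phase cells were trypsinized, washed twice, seeded at 5000/well and incubated overnight. Compound was added from DMSO at 20, 4, 0.8, 0.16 and 0.032 μM (0.5% DMSO final) for 72 h at 37 °C. Viable cells were read by commercial absorbance assay. IC50 is growth inhibition to 50% of DMSO control.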

Assay [2] deals with HT-29. The assay can be described thus: Cytotoxicity against human HT-29 cells assessed as cell viability after 72 hrs. It counts as functional, cell-based. Conditions: HT-29, 72 h. In outline: as §1
For assay [3], the target named is TAK1/TAB1 (Homo sapiens) (UniProt Q15750+O43318). The assay can be described thus: Inhibition of Tak1-TAB1 (unknown origin) assessed as enzyme activity by Kinase-Glo Plus luminescence kinase assay. It counts as protein-complex assay. (In general: Kinase-Glo reads ATP consumption through a luciferase reaction.)
For assay [4], the system named is HT-29. The assay can be described thus: Cytotoxicity against human HT-29 cells assessed as cell viability at 10 nM after 72 hrs. The class given is functional. Conditions: HT-29, 72 h, read-out: Activity. In outline:
(§2)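 Vinblastine was the positive control, at 10 nM in HT-29 and 1 nM in MDA-MB-435 cells. Cells were seeded at 5000/well, incubated overnight, then exposed for 72 h at 37 °C in 5% CO2. Viability was read by absorbance assay of viable cells and expressed as % viable cells.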

For assay [5], the system named is MDA-MB-435. Kind of assay: Cytotoxicity against human MDA-MB-435 cells assessed as cell viability at 1 nM after 72 hrs. Conditions: MDA-MB-435, 72 h, read-out: Activity. It counts as functional. In outline: as §2

The source made the active and inactive calls. The rule behind the calls is not given here.

By IC50 is commonly meant the concentration that gives 50% inhibition.

On to `COc1cc(O)cc2c1C(=O)O[C@@H](C)CC[C@@H](O)CC/C=C/C(=O)C2`, for which the IC50 turned out to be 11.2 µM in assay [1] and 25.4 µM in assay [2]. Besides, in assay [3], the inhibition entry is “inactive”.
Consider `COc1cc(O)c(Cl)c2c1C(=O)O[C@@H](C)CCC(=O)CC/C=C\C(=O)C2`, for which the inhibition result in assay [3] is “inactive”.
As to `COc1cc(O)cc2c1C(=O)O[C@@H](C)CCCCCCCC(=O)C2`, in assay [3], the inhibition result is “inactive”.
`COc1cc(O)cc2c1C(=O)O[C@@H](C)CCC(=O)CC/C=C/C(=O)C2`: the concentration for half-maximal inhibition (IC50) in assay [1] is 14.1 µM; in assay [2], above 20 µM. In assay [3], the inhibition entry was “inactive”.
As to `COc1cc(O)cc2c1C(=O)O[C@@H](C)CC[C@H]1CC[C@H](CC(=O)C2)O1`, the inhibition entry in assay [3] is “inactive”.
On the same count and under the same terms, for `COc1cc(O)c(Cl)c2c1C(=O)O[C@@H](C)CCC(=O)CCCCC(=O)C2` the value was “inactive”.
On to `CC[C@]1(O)C[C@@H]2CN(CCc3c([nH]c4ccccc34)[C@@](C(=O)OC)(c3cc4c(cc3OC)N(C)[C@H]3[C@@](O)(C(=O)OC)[C@H](OC(C)=O)[C@]5(CC)C=CCN6CC[C@]43[C@@H]65)C2)C1` [VINBLASTINE], for which the viability at 0.01 µM in assay [4] was 44%. The viability at 0.001 µM in assay [5] amounted to 21%.
With `C[C@H]1CCCCC/C=C/C(=O)Cc2cc(O)cc(O)c2C(=O)O1`, the IC50 is 14.5 µM in assay [1] and 13.8 µM in assay [2]. Moreover, in assay [3], the inhibition entry is “inactive”.
`COc1cc(O)c(Cl)c2c1C(=O)O[C@@H](C)CCC(=O)CC/C=C/C(=O)C2`: the IC50 in assay [1] was 14.1 µM; in assay [2] it was above 20 µM. Moreover, the inhibition result in assay [3] is “inactive”.
In the case of `COc1cc(O)c(Cl)c2c1C(=O)O[C@@H](C)CC[C@@H](O)CC/C=C\C(=O)C2`, the inhibition result in assay [3] is “inactive”.
Still for that read-out and setting: then `COc1cc(O)cc2c1C(=O)O[C@@H](C)CC[C@H]1CC[C@@H](CC(=O)C2)O1`, with “inactive”; and `COc1cc(O)c(Cl)c2c1C(=O)O[C@@H](C)CC[C@@H](O)CCCCC(=O)C2`, with “inactive”.
On to `COc1cc(O)cc2c1C(=O)O[C@@H](C)CCCCC/C=C/C(=O)C2`, for which the 50% inhibitory concentration (IC50) in assay [1] was found to be 2.9 µM; in assay [2] it was 7.5 µM. Also, the inhibition result in assay [3] was “inactive”.
